{
  "source": "ChEMBL document CHEMBL1137762",
  "about": "“Design, microwave-assisted synthesis and HIV-RT inhibitory activity of 2-(2,6-dihalophenyl)-3-(4,6-dimethyl-5-(un)substituted-pyrimidin-2-yl)thiazolidin-4-ones” (Bioorg Med Chem, 2009)",
  "data": [
    {"target": "Human immunodeficiency virus type 1 reverse transcriptase (Human immunodeficiency virus 1, UniProt Q72547)", "experiment": "Inhibition of HIV1 reverse transcriptase after 1 hr by ELISA", "summary_of_the_method": "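Commercial colorimetric RT kit; template/primer complex, biotin- and DIG-labelled dNTPs and RT enzyme in lysis buffer, with or without inhibitor, incubated 1 h at 37 °C. Product captured on streptavidin-coated plate, washed, probed with anti-DIG-peroxidase, then ABTS substrate added; absorbance read at 405 nm.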", "units": {"IC50": "µM"}, "values": [
      {"smiles": "CCCCCc1c(C)nc(N2C(=O)CSC2c2c(F)cccc2Cl)nc1C", "note": "(stereo unspecified)", "IC50": 16.1},
      {"smiles": "CCCCc1c(C)nc(N2C(=O)CSC2c2c(F)cccc2Cl)nc1C", "note": "(stereo unspecified)", "IC50": 16},
      {"smiles": "C=CCc1c(C)nc(N2C(=O)CSC2c2c(Cl)cccc2Cl)nc1C", "note": "(stereo unspecified)", "IC50": 1.22},
      {"smiles": "CCc1c(C)nc(N2C(=O)CSC2c2c(Cl)cccc2Cl)nc1C", "note": "(stereo unspecified)", "IC50": 0.26},
      {"smiles": "Cc1nc(N2C(=O)CSC2c2c(Cl)cccc2Cl)nc(C)c1C", "note": "(stereo unspecified)", "IC50": 0.83},
      {"smiles": "Cc1nc(N2C(=O)CSC2c2c(Cl)cccc2Cl)nc(C)c1CCC#N", "note": "(stereo unspecified)", "IC50": 1.02},
      {"smiles": "CCCc1c(C)nc(N2C(=O)CSC2c2c(F)cccc2Cl)nc1C", "note": "(stereo unspecified)", "IC50": 0.85},
      {"smiles": "Cc1nc(N2C(=O)CSC2c2c(F)cccc2Cl)nc(C)c1CCC#N", "note": "(stereo unspecified)", "IC50": 2.01},
      {"smiles": "CCc1c(C)nc(N2C(=O)CSC2c2c(F)cccc2Cl)nc1C", "note": "(stereo unspecified)", "IC50": 0.23},
      {"smiles": "Cc1nc(N2C(=O)CSC2c2c(Cl)cccc2Cl)nc(C)c1Br", "note": "(stereo unspecified)", "IC50": 9.82},
      {"smiles": "Cc1nc(N2C(=O)CSC2c2c(F)cccc2Cl)nc(C)c1C", "note": "(stereo unspecified)", "IC50": 0.38},
      {"smiles": "CCCc1c(C)nc(N2C(=O)CSC2c2c(Cl)cccc2Cl)nc1C", "note": "(stereo unspecified)", "IC50": 0.77},
      {"smiles": "Cc1nc(N2C(=O)CSC2c2c(F)cccc2Cl)nc(C)c1Br", "note": "(stereo unspecified)", "IC50": 1.52},
      {"smiles": "CCCCc1c(C)nc(N2C(=O)CSC2c2c(Cl)cccc2Cl)nc1C", "note": "(stereo unspecified)", "IC50": 4.29},
      {"smiles": "CCCCCc1c(C)nc(N2C(=O)CSC2c2c(Cl)cccc2Cl)nc1C", "note": "(stereo unspecified)", "IC50": 74.4},
      {"smiles": "C=CCc1c(C)nc(N2C(=O)CSC2c2c(F)cccc2Cl)nc1C", "note": "(stereo unspecified)", "IC50": 2.92}
    ]}
  ]
}
